Assay results published in ChEMBL document CHEMBL1123658, “1-(2-pyridinyl)piperazine derivatives with antianaphylactic, antibronchospastic, and mast cell stabilizing activities” (J Med Chem, 1987).

How the values were obtained:
Cavia porcellus = test: Antibronchospatic activity determined by histamine stimulated bronchospasm inhibition in guinea pigs after(i.v.) administration; assay type: functional, Bronchiole
How it was run: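 Guinea pigs, Konzett–Rössler preparation. Bronchospasm was induced with histamine. Compound was given iv (1 mL/kg) 1 min before the agonist, dissolved in saline or saline with slight excess HCl or CH3SO3H (pH 3.5–4). Three doses were tested in duplicate, chosen to give 20–90% inhibition. ID75 was read graphically from log dose–response curves.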

[1] = In vivo toxic effect was determined in mouse after intraperitoneal administration with 10% aqueous acacia gum; value ranges from 0.72-1.13; assay type: toxicity, organism-based; conditions: ip
How it was run: (§1)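 Female albino mice (20-30 g), 10 animals per dose, dosed intraperitoneally with compound in solution or suspension; compounds tested as salts unless noted. Mortality was recorded over 7 days.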

Rattus norvegicus [2] = test: Rat PCA Test(50% inhibition of spot areas)in the female albino rats after (ip) administration in 10% aqueous acacia gum;Value ranges from (81-186); assay type: functional; conditions: read-out: ID50 (the source's name)
How it was run: (§2)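 Antiserum came from female rats given 1% egg albumin in 0.9% NaCl intramuscularly plus Haemophilus pertussis vaccine (2 × 10^10 organisms) intraperitoneally, and was collected 12 days later. Recipient rats (200-250 g) got it intradermally at a ventral site. After 24 h, groups of 10 received vehicle or compound ip. At 30 min they were challenged iv with 0.3% egg albumin plus 1% Evans blue. Blued skin areas were measured 30 min later.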

Rattus norvegicus [3] = test: Rat PCA Test(50% inhibition of spot areas)in the female albino rats after (ip) administration in 10% aqueous acacia gum; assay type: functional; conditions: read-out: ID50 (the source's name)
How it was run: (§3)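 Female albino rats (200–250 g) received intradermal ventral injections of rat anti-egg-albumin antiserum; donors were raised with egg albumin im plus H. pertussis ip, and serum was taken at 12 days. 24 h later, compound was given ip in 10% acacia gum (10 mL/kg), 10 rats/group. Challenge 30 min later was iv 0.3% egg albumin plus 1% Evans blue. Blued areas were measured 30 min after challenge.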

[4] = In vivo toxic effect was determined in mouse after intraperitoneal administration with 10% aqueous acacia gum; value ranges from 5.14-9.14; assay type: toxicity, organism-based; conditions: ip; how it was run: as §1
Rattus norvegicus [5] = test: Rat PCA Test(50% inhibition of spot areas)in the female albino rats after (ip) administration in 10% aqueous acacia gum; value ranges from 22-195; assay type: functional; conditions: read-out: ID50 (the source's name); how it was run: as §3
Rattus norvegicus [6] = test: Rat PCA Test(50% inhibition of spot areas)in the female albino rats after oral administration in 10% aqueous acacia gum; assay type: functional; conditions: read-out: ID50 (the source's name)
How it was run: (§4)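 Female rats (200-250 g) were passively sensitized by ventral intradermal anti-egg-albumin antiserum. This was raised in rats by intramuscular 1% egg albumin plus ip H. pertussis vaccine, with serum taken at 12 days. After 24 h, groups of 10 were dosed orally with compound or vehicle (10 mL/kg). At 60 min, iv challenge used 0.3% egg albumin with 1% Evans blue. Blued areas were measured after 30 min.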

[7] = In vivo toxic effect was determined in mouse after intraperitoneal administration with 10% aqueous acacia gum; value ranges from 0.72-1.40; assay type: toxicity, organism-based; conditions: ip; how it was run: as §1
[8] = In vivo toxic effect was determined in mouse after oral administration with 10% aqueous acacia gum; value ranges from 1.35-1.88; assay type: toxicity, organism-based
How it was run: (§5)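 Female albino mice, 20-30 g. Compound given orally as solution or suspension in 10% aqueous acacia gum, 10 animals per dose. Deaths recorded over 7 days.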

Rattus norvegicus [9] = test: Rat PCA Test(50% inhibition of spot areas)in the female albino rats after (ip) administration in 10% aqueous acacia gum; value ranges from 114-198; assay type: functional; conditions: read-out: ID50 (the source's name); how it was run: as §3
[10] = In vivo toxic effect was determined in mouse after intraperitoneal administration with 10% aqueous acacia gum; value ranges from 0.85-1.18; assay type: toxicity, organism-based; conditions: ip; how it was run: as §1
[11] = In vivo toxic effect was determined in mouse after oral administration with 10% aqueous acacia gum; value ranges from 0.68-1.24; assay type: toxicity, organism-based; how it was run: as §5
Rattus norvegicus [12] = test: Rat PCA Test(50% inhibition of spot areas)in the female albino rats after (ip) administration in 10% aqueous acacia gum; value ranges from 328-1350; assay type: functional; conditions: read-out: ID50 (the source's name); how it was run: as §3
[13] = In vivo toxic effect was determined in mouse after intraperitoneal administration with 10% aqueous acacia gum; value ranges from 3.67-6.20; assay type: toxicity, organism-based; conditions: ip; how it was run: as §1
Rattus norvegicus [14] = test: Inhibition of mast cell degranulation was assessed in female albino rats at a dose of 45 umol/kg iv; assay type: functional
Rattus norvegicus [15] = test: Rat PCA Test(50% inhibition of spot areas)in the female albino rats after (ip) administration in 10% aqueous acacia gum; value ranges from 24-51; assay type: functional; conditions: read-out: ID50 (the source's name); how it was run: as §3
Rattus norvegicus [16] = test: Rat PCA Test(50% inhibition of spot areas)in the female albino rats after oral administration in 10% aqueous acacia gum; value ranges from 13-117; assay type: functional; conditions: read-out: ID50 (the source's name); how it was run: as §4
[17] = In vivo toxic effect was determined in mouse after oral administration with 10% aqueous acacia gum; value ranges from 2.50-3.50; assay type: toxicity, organism-based; how it was run: as §5
[18] = In vivo toxic effect was determined in mouse after intraperitoneal administration with 10% aqueous acacia gum; value ranges from 1-1.40; assay type: toxicity, organism-based; conditions: ip; how it was run: as §1
[19] = In vivo toxic effect was determined in mouse after intraperitoneal administration with 10% aqueous acacia gum; value ranges from 0.40-1.72; assay type: toxicity, organism-based; conditions: ip; how it was run: as §1
[20] = In vivo toxic effect was determined in mouse after oral administration with 10% aqueous acacia gum; value ranges from 0.67-1.21; assay type: toxicity, organism-based; how it was run: as §5
[21] = In vivo toxic effect was determined in mouse after oral administration with 10% aqueous acacia gum; value ranges from 0.84-1.62; assay type: toxicity, organism-based; how it was run: as §5
[22] = In vivo toxic effect was determined in mouse after intraperitoneal administration with 10% aqueous acacia gum; value ranges from 0.43-0.73; assay type: toxicity, organism-based; conditions: ip; how it was run: as §1
Rattus norvegicus [23] = test: Rat PCA Test(50% inhibition of spot areas)in the female albino rats after (ip) administration in 10% aqueous acacia gum; value ranges from 25-150; assay type: functional; conditions: read-out: ID50 (the source's name); how it was run: as §3
[24] = In vivo toxic effect was determined in mouse after intraperitoneal administration with 10% aqueous acacia gum; value ranges from 0.29-0.60; assay type: toxicity, organism-based; conditions: ip; how it was run: as §1
[25] = In vivo toxic effect was determined in mouse after oral administration with 10% aqueous acacia gum; value ranges from 0.86-1.66; assay type: toxicity, organism-based; how it was run: as §5
Rattus norvegicus [26] = test: Rat PCA Test(50% inhibition of spot areas)in the female albino rats after (ip) administration in 10% aqueous acacia gum; value ranges from 20-94; assay type: functional; conditions: read-out: ID50 (the source's name); how it was run: as §3
[27] = In vivo toxicity in mouse after oral administration with 10% aqueous acacia gum; assay type: organism-based; how it was run: as §5
Mus musculus = test: In vivo toxic effect was determined in mouse after intraperitoneal administration with 10% aqueous acacia gum; NA means poorly absorbed; assay type: toxicity, organism-based; conditions: ip; how it was run: as §1
Rattus norvegicus [28] = test: Inhibition of mast cell degranulation was assessed in female albino rats at a dose of 2 umol/kg iv; assay type: functional
Rattus norvegicus [29] = test: Rat PCA Test(50% inhibition of spot areas)in the female albino rats after oral administration in 10% aqueous acacia gum; value ranges from 1.7-2.4; assay type: functional; conditions: read-out: ID50 (the source's name); how it was run: as §4
[30] = In vivo toxic effect was determined in mouse after intraperitoneal administration with 10% aqueous acacia gum; value ranges from 0.29-0.42; assay type: toxicity, organism-based; conditions: ip; how it was run: as §1
[31] = In vivo toxic effect was determined in mouse after oral administration with 10% aqueous acacia gum; value ranges from 0.50-0.68; assay type: toxicity, organism-based
[32] = In vivo toxic effect was determined in mouse after intraperitoneal administration with 10% aqueous acacia gum; value ranges from 1.41-3.07; assay type: toxicity, organism-based; conditions: ip; how it was run: as §1
[33] = In vivo toxic effect was determined in mouse after oral administration with 10% aqueous acacia gum; value ranges from 3.02-4.51; assay type: toxicity, organism-based; how it was run: as §5
Rattus norvegicus [34] = test: Inhibition of mast cell degranulation was assessed in female albino rats at a dose of 61 umol/kg iv; assay type: functional
[35] = In vivo toxic effect was determined in mouse after intraperitoneal administration with 10% aqueous acacia gum; value ranges from 0.96-10.62; assay type: toxicity, organism-based; conditions: ip; how it was run: as §1
[36] = In vivo toxic effect was determined in mouse after oral administration with 10% aqueous acacia gum; value ranges from 1.79-2.41; assay type: toxicity, organism-based; how it was run: as §5
Rattus norvegicus [37] = test: Inhibition of mast cell degranulation was assessed in female albino rats at a dose of 29 umol/kg iv; assay type: functional
Rattus norvegicus [38] = test: Rat PCA Test(50% inhibition of spot areas)in the female albino rats after (ip) administration in 10% aqueous acacia gum; value ranges from 57-105; assay type: functional; conditions: read-out: ID50 (the source's name); how it was run: as §3
[39] = In vivo toxic effect was determined in mouse after intraperitoneal administration with 10% aqueous acacia gum; value ranges from 1.73-3.04; assay type: toxicity, organism-based; conditions: ip; how it was run: as §1
Rattus norvegicus [40] = test: Rat PCA Test(50% inhibition of spot areas)in the female albino rats after ip administration in 10% aqueous acacia gum; assay type: functional; conditions: read-out: ID50 (the source's name); how it was run: as §2
[41] = In vivo toxic effect was determined in mouse after intraperitoneal administration with 10% aqueous acacia gum; value ranges from 0.63-1.05; assay type: toxicity, organism-based; conditions: ip; how it was run: as §1

Cc1cccc(C)c1NC(=O)CN1CCN(c2ccccn2)CC1
ID75 (Cavia porcellus): >24 µM/kg | LD50 [1]: 900 µmol/kg | ED50 (Rattus norvegicus [2]): 123 µmol/kg

CCOC(=O)CC(C)N1CCN(c2ccccn2)CC1.Cl.Cl (centres undefined)
ID75 (Cavia porcellus): 4.14 µM/kg | ED50 (Rattus norvegicus [3]): > 857 µmol/kg | LD50 [4]: 6850 µmol/kg

Cc1ccccc1NC(=O)CCN1CCN(c2ccccn2)CC1
ID75 (Cavia porcellus): 0.47 µM/kg | ED50 (Rattus norvegicus [5]): 65 µmol/kg | ED50 (Rattus norvegicus [6]): > 96 µmol/kg | LD50 [7]: 1010 µmol/kg | LD50 [8]: 1580 µmol/kg

Cl.Nc1cccc(NC(=O)CCN2CCN(c3ccccn3)CC2)c1
ID75 (Cavia porcellus): 0.61 µM/kg | ED50 (Rattus norvegicus [9]): 148 µmol/kg | LD50 [10]: 900 µmol/kg | LD50 [11]: 850 µmol/kg

CCOC(=O)CCN1CCN(c2ccccn2)CC1.Cl.Cl
ID75 (Cavia porcellus): 7.03 µM/kg | ED50 (Rattus norvegicus [12]): 665 µmol/kg | LD50 [13]: 5080 µmol/kg

CC1CN(c2ccccn2)CCN1CCC(=O)Nc1ccc(N)cc1.Cl (centres undefined)
inhibition in vivo at 45 µmol/kg (Rattus norvegicus [14]): 14% | ID75 (Cavia porcellus): 0.59 µM/kg | ED50 (Rattus norvegicus [15]): 35 µmol/kg | ED50 (Rattus norvegicus [16]): 92 µmol/kg | LD50 [17]: 2970 µmol/kg | LD50 [18]: 1190 µmol/kg

Cl.Cl.O=C(CCN1CCN(c2ccccn2)CC1)Nc1ccc([N+](=O)[O-])cc1
ID75 (Cavia porcellus): 0.94 µM/kg | LD50 [19]: 470 µmol/kg | LD50 [20]: 810 µmol/kg

Cl.Cl.O=C(CCN1CCN(c2ccccn2)CC1)Nc1cccc(C(F)(F)F)c1
ID75 (Cavia porcellus): 0.65 µM/kg | ED50 (Rattus norvegicus [3]): > 55 µmol/kg | LD50 [21]: 1170 µmol/kg | LD50 [22]: 560 µmol/kg

CC1CN(c2ccccn2)CCN1CCC(=O)Nc1ccc([N+](=O)[O-])cc1.Cl.Cl (centres undefined)
ED50 (Rattus norvegicus [23]): 61 µmol/kg | LD50 [24]: 420 µmol/kg | LD50 [25]: 1200 µmol/kg

Br.CC(=O)c1ccc(NC(=O)CCN2CCN(c3ccc(Br)cn3)CC2)cc1
ED50 (Rattus norvegicus [26]): 43 µmol/kg | ED50 (Rattus norvegicus [6]): > 230 µmol/kg | LD50 [27]: > 7000 µmol/kg | LD50 (Mus musculus): Not Active

CN1CCC(=C2c3ccccc3CC(=O)c3sccc32)CC1 [KETOTIFEN]
inhibition in vivo at 2 µmol/kg (Rattus norvegicus [28]): 22% | ID75 (Cavia porcellus): 0.0015 µM/kg | ED50 (Rattus norvegicus [29]): 2 µmol/kg | LD50 [30]: 350 µmol/kg | LD50 [31]: 580 µmol/kg

Cl.Cl.O=C(CCN1CCN(c2ccccn2)CC1)Nc1ccccc1[N+](=O)[O-]
ID75 (Cavia porcellus): 0.58 µM/kg | ED50 (Rattus norvegicus [3]): > 230 µmol/kg | LD50 [32]: 2080 µmol/kg | LD50 [33]: 3700 µmol/kg

Nc1ccccc1NC(=O)CCN1CCN(c2ccccn2)CC1
inhibition in vivo at 61 µmol/kg (Rattus norvegicus [34]): 26% | LD50 [35]: 3200 µmol/kg | LD50 [36]: 2080 µmol/kg

CC(=O)c1ccccc1NC(=O)CCN1CCN(c2ccccn2)CC1.Cl.Cl
inhibition in vivo at 29 µmol/kg (Rattus norvegicus [37]): 0% | ID75 (Cavia porcellus): 0.89 µM/kg | ED50 (Rattus norvegicus [38]): 77 µmol/kg | ED50 (Rattus norvegicus [6]): > 230 µmol/kg | LD50 [39]: 2300 µmol/kg | LD50 [27]: > 6910 µmol/kg

Cc1c(C)c(C(=O)NCCN2CCN(c3ccccn3)CC2)c(C)c(C)c1N
ID75 (Cavia porcellus): 8.39 µM/kg | ED50 (Rattus norvegicus [40]): > 236 µmol/kg | LD50 [41]: 710 µmol/kg
